Results: ChEMBL document CHEMBL5247578, “Effective synthesis of benzimidazoles-imidazo[1,2-a]pyrazine conjugates: A comparative study of mono-and bis-benzimidazoles for antitumor activity” (Eur J Med Chem, 2019)

Experiments:
Albumin = Albumin (Bos taurus, UniProt P02769); assay: Binding affinity to bovine serum albumin assessed as binding constant by Stern-Volmer equation based fluorescence spectroscopic method; details: cattle
DU-145 = assay: Antiproliferative activity against human DU-145 cells assessed as cell growth at 0.00000001 M incubated for 48 hrs by SRB assay relative to control; type: functional; details: dose 10 nM, read-out: Activity
How it was run: (§1)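 NCI-60 five-dose screen over 10^-4–10^-8 M (10-fold dilutions). Cells grown in RPMI 1640 with 5% FBS and 2 mM L-glutamine, seeded at 5,000–40,000 cells/well and preincubated 24 h. Drug from DMSO stock, 48 h at 37 °C, 5% CO2. Adherent cells TCA-fixed and stained with 0.4% SRB; A515 read. Percent growth = (Ti−Tz)/(C−Tz)×100, or (Ti−Tz)/Tz×100 when Ti<Tz.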

NCI-H322M = assay: Antiproliferative activity against human NCI-H322M cells assessed as cell growth at 0.00000001 M incubated for 48 hrs by SRB assay relative to control; type: functional; details: dose 10 nM, read-out: Activity
SF-268 = assay: Antiproliferative activity against human SF-268 cells assessed as cell growth inhibition by measuring lethal concentration incubated for 48 hrs by sulforhodamine B assay; type: functional; details: read-out: LC50 (the source's name)
RPMI-8226 = assay: Antiproliferative activity against human RPMI-8226 cells assessed as cell growth inhibition by measuring lethal concentration incubated for 48 hrs by sulforhodamine B assay; type: functional; details: read-out: LC50 (the source's name)
UACC-257 = assay: Growth inhibition against human UACC-257 cells assessed as total growth inhibitory concentration incubated for 48 hrs by sulforhodamine B assay; type: functional
NCI-H460 = assay: Growth inhibition against human NCI-H460 cells assessed as total growth inhibitory concentration incubated for 48 hrs by sulforhodamine B assay; type: functional
MOLT-4 = assay: Growth inhibition against human MOLT-4 cells assessed as total growth inhibitory concentration incubated for 48 hrs by sulforhodamine B assay; type: functional
MCF7 [1] = assay: Growth inhibition against human MCF7 cells incubated for 48 hrs by sulforhodamine B assay; type: functional
OVCAR-8 [2] = assay: Growth inhibition against human OVCAR-8 cells incubated for 48 hrs by sulforhodamine B assay; type: functional
HT-29 = assay: Growth inhibition against human HT-29 cells incubated for 48 hrs by sulforhodamine B assay; type: functional
SR = assay: Growth inhibition against human SR cells incubated for 48 hrs by sulforhodamine B assay; type: functional
OVCAR-4 = assay: Antiproliferative activity against human OVCAR-4 cells assessed as cell growth inhibition by measuring lethal concentration incubated for 48 hrs by sulforhodamine B assay; type: functional; details: read-out: LC50 (the source's name)
NCI-H23 = assay: Antiproliferative activity against human NCI-H23 cells assessed as cell growth at 0.0000001 M incubated for 48 hrs by SRB assay relative to control; type: functional; details: dose 100 nM, read-out: Activity
UO-31 [3] = assay: Antiproliferative activity against human UO-31 cells assessed as cell growth at 0.0000001 M incubated for 48 hrs by SRB assay relative to control; type: functional; details: dose 100 nM, read-out: Activity
PC-3 [4] = assay: Antiproliferative activity against human PC-3 cells assessed as cell growth at 0.0000001 M incubated for 48 hrs by SRB assay relative to control; type: functional; details: dose 100 nM, read-out: Activity
A549 = assay: Antiproliferative activity against human A549 cells assessed as cell growth at 0.000001 M incubated for 48 hrs by SRB assay relative to control; type: functional; details: read-out: Activity; how it was run: as §1
HCT-15 [5] = assay: Antiproliferative activity against human HCT-15 cells assessed as cell growth at 0.000001 M incubated for 48 hrs by SRB assay relative to control; type: functional; details: read-out: Activity
How it was run: (§2)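 NCI-60 five-dose screen (10^-4 to 10^-8 M). Cells grown in RPMI 1640 with 5% FBS and 2 mM L-glutamine, plated at 5,000-40,000 cells/well and preincubated 24 h. Drug given from DMSO stock, then 48 h at 37 °C, 5% CO2. For adherent lines, cells fixed with cold TCA, SRB-stained and read at 515 nm. Percent growth taken against time-zero and untreated control.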

UO-31 [6] = assay: Antiproliferative activity against human UO-31 cells assessed as cell growth at 0.000001 M incubated for 48 hrs by SRB assay relative to control; type: functional; details: read-out: Activity
MDA-MB-231 [7] = assay: Antiproliferative activity against human MDA-MB-231 cells assessed as cell growth at 0.000001 M incubated for 48 hrs by SRB assay relative to control; type: functional; details: read-out: Activity
NCI-H522 = assay: Antiproliferative activity against human NCI-H522 cells assessed as cell growth at 0.00001 M incubated for 48 hrs by SRB assay relative to control; type: functional; details: read-out: Activity
COLO 205 = assay: Antiproliferative activity against human COLO 205 cells assessed as cell growth at 0.00001 M incubated for 48 hrs by SRB assay relative to control; type: functional; details: read-out: Activity; how it was run: as §1
HCC 2998 = assay: Antiproliferative activity against human HCC 2998 cells assessed as cell growth at 0.00001 M incubated for 48 hrs by SRB assay relative to control; type: functional; details: read-out: Activity; how it was run: as §2
HCT-15 [8] = assay: Antiproliferative activity against human HCT-15 cells assessed as cell growth at 0.00001 M incubated for 48 hrs by SRB assay relative to control; type: functional; details: read-out: Activity; how it was run: as §2
SNB-19 = assay: Antiproliferative activity against human SNB-19 cells assessed as cell growth at 0.00001 M incubated for 48 hrs by SRB assay relative to control; type: functional; details: read-out: Activity
OVCAR-8 [9] = assay: Antiproliferative activity against human OVCAR-8 cells assessed as cell growth at 0.00001 M incubated for 48 hrs by SRB assay relative to control; type: functional; details: read-out: Activity
NCI/ADR-RES = assay: Antiproliferative activity against human NCI/ADR-RES cells assessed as cell growth at 0.00001 M incubated for 48 hrs by SRB assay relative to control; type: functional; details: read-out: Activity
ACHN = assay: Antiproliferative activity against human ACHN cells assessed as cell growth at 0.00001 M incubated for 48 hrs by SRB assay relative to control; type: functional; details: read-out: Activity; how it was run: as §1
PC-3 [10] = assay: Antiproliferative activity against human PC-3 cells assessed as cell growth at 0.00001 M incubated for 48 hrs by SRB assay relative to control; type: functional; details: read-out: Activity
MCF7 [11] = assay: Antiproliferative activity against human MCF7 cells assessed as cell growth at 0.00001 M incubated for 48 hrs by SRB assay relative to control; type: functional; details: read-out: Activity
MDA-MB-231 [12] = assay: Antiproliferative activity against human MDA-MB-231 cells assessed as cell growth at 0.00001 M incubated for 48 hrs by SRB assay relative to control; type: functional; details: read-out: Activity
CCRF-CEM = assay: Antiproliferative activity against human CCRF-CEM cells assessed as cell growth at 0.0001 M incubated for 48 hrs by SRB assay relative to control; type: functional; details: read-out: Activity; how it was run: as §1
OVCAR-3 = assay: Antiproliferative activity against human OVCAR-3 cells assessed as cell growth at 0.0001 M incubated for 48 hrs by SRB assay relative to control; type: functional; details: read-out: Activity
OVCAR-5 = assay: Antiproliferative activity against human OVCAR-5 cells assessed as cell growth at 0.0001 M incubated for 48 hrs by SRB assay relative to control; type: functional; details: read-out: Activity
MDA-MB-231 [13] = assay: Antiproliferative activity against human MDA-MB-231 cells assessed as cell growth at 0.0001 M incubated for 48 hrs by SRB assay relative to control; type: functional; details: read-out: Activity

Chain of Albumin (P02769 whole entry): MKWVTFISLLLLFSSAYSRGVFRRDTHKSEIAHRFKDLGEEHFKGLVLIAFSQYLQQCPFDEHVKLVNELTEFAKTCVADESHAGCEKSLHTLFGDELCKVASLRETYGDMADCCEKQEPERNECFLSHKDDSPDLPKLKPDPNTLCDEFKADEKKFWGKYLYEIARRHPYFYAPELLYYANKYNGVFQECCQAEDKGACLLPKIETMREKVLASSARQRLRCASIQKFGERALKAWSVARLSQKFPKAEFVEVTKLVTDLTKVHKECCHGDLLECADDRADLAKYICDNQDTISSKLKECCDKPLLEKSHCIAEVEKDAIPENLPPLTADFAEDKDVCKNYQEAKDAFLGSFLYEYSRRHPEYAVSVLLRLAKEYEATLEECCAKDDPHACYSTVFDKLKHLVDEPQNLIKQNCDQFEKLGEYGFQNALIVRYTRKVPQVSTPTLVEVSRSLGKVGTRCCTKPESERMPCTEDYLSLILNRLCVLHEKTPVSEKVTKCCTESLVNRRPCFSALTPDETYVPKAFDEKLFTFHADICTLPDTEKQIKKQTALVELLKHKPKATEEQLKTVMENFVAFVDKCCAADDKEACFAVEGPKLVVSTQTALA

Row | SMILES | Kb (Albumin) | growth at 0.01 µM (DU-145) | growth at 0.01 µM (NCI-H322M) | CC50 (SF-268) | CC50 (RPMI-8226) | TGI (UACC-257) | TGI (NCI-H460) | TGI (MOLT-4) | GI50 (MCF7 [1]) | GI50 (OVCAR-8 [2]) | GI50 (HT-29) | GI50 (SR) | CC50 (OVCAR-4) | growth at 0.1 µM (NCI-H23) | growth at 0.1 µM (UO-31 [3]) | growth at 0.1 µM (PC-3 [4]) | growth at 1 µM (A549) | growth at 1 µM (HCT-15 [5]) | growth at 1 µM (UO-31 [6]) | growth at 1 µM (MDA-MB-231 [7]) | other results
1 | c1ccc(Cn2cnc3ccc(-c4nc(-c5ccc6c(c5)ncn6C5CCCCC5)cn5ccnc45)cc32)cc1 | 1.08 10^5/M | 99% | 97% | > 100 µM | > 100 µM | 4.31 µM | 5.66 µM | > 100 µM | 2.72 µM | 2.6 µM | 1.89 µM | 1.68 µM | > 100 µM | 93% | 86% | 96% | 106% | 65% | 78% | 83% | growth at 10 µM (NCI-H522): -37%; growth at 10 µM (COLO 205): -61%; growth at 10 µM (HCC 2998): -92%; growth at 10 µM (HCT-15 [8]): -13%; growth at 10 µM (SNB-19): 28%; growth at 10 µM (OVCAR-8 [9]): -23%; growth at 10 µM (NCI/ADR-RES): -30%; growth at 10 µM (ACHN): 11%; growth at 10 µM (PC-3 [10]): -10%; growth at 10 µM (MCF7 [11]): 2%; growth at 10 µM (MDA-MB-231 [12]): -63%; growth at 100 µM (CCRF-CEM): 9%; growth at 100 µM (OVCAR-3): -19%; growth at 100 µM (OVCAR-5): 21%; growth at 100 µM (MDA-MB-231 [13]): -31%
2 | COc1ccc(-c2cn3ccnc3c(-c3ccc4ncn(C5CCCCC5)c4c3)n2)cc1 | 4.68 10^5/M | 103% | 92% | > 100 µM | > 100 µM | > 100 µM | > 100 µM | > 100 µM | 0.64 µM | 3.16 µM | 0.383 µM | 0.89 µM | > 100 µM | 95% | 88% | 98% | 63% | 42% | 55% | 81% | growth at 10 µM (NCI-H522): -7%; growth at 10 µM (COLO 205): 1%; growth at 10 µM (HCC 2998): 9%; growth at 10 µM (HCT-15 [8]): 9%; growth at 10 µM (SNB-19): 22%; growth at 10 µM (OVCAR-8 [9]): 8%; growth at 10 µM (NCI/ADR-RES): -4%; growth at 10 µM (ACHN): 13%; growth at 10 µM (PC-3 [10]): 5%; growth at 10 µM (MCF7 [11]): 16%; growth at 10 µM (MDA-MB-231 [12]): 12%; growth at 100 µM (CCRF-CEM): 22%; growth at 100 µM (OVCAR-3): 17%; growth at 100 µM (OVCAR-5): 56%; growth at 100 µM (MDA-MB-231 [13]): 19%
